Bioassay records (PubChem BioAssay)
This is a sample that favours compounds with a hit; in the whole collection about 2.5% have one here.
VIM-2 inhibitor = VIM-2 metallo-beta-lactamase inhibitors, primary screen, biochemical, epi-absorbance readout, Pseudomonas aeruginosa enzyme. purified VIM-2, nitrocefin hydrolysis, epi-absorbance fluorescence. inhibition, % at 5.6 µM. hit rate 0.89% among 290,000;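 active = inhibition above the mean of all tested compounds plus 3 SD, cutoff set per screening run, cut at about 7.5% in these data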;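 also: red hydrolysis product quenches plate fluorescence so inhibitors raise well fluorescence; 0% = enzyme with DMSO and 100% = DMSO without enzyme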
dFosB activator = activators of delta FosB homodimer, primary screen, biochemical, fluorescence polarization, TAMRA-CDK5 oligo, single point; purified delta FosB; percent of positive-control signal above neutral wells; activation, % at 25 µM; hit rate 0.99% among 340,000; AID 493131, 2011;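 active = mean activation above about 17%, with every replicate also reaching it, limit read from the data, passing the limit was not always enough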
IMP-1 inhibitor = IMP-1 metallo-beta-lactamase inhibitors, primary screen, biochemical, epi-absorbance readout, Pseudomonas aeruginosa enzyme. metallo-beta-lactamase IMP-1 (Pseudomonas aeruginosa). purified IMP-1, nitrocefin hydrolysis, epi-absorbance fluorescence. inhibition, % at 5.6 µM. hit rate 0.45% among 290,000. AID 1556, 2009;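 active = inhibition above the mean plus 3 SD of all compounds in the same screening run, cut at about 4.5% in these data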;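 also: 0% = IMP-1 with DMSO and 100% = DMSO wells lacking enzyme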
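Material – recombinant IMP-1 enzyme, purified · Amount – IMP-1 0.2 nM before substrate addition · Medium – HEPES buffer pH 7.1 with ZnSO4 and Brij 35 · Timing – 25 °C, 15 min preincubation, 25 min reaction · Measured by – plate fluorescence quenching by hydrolysis product, ex 480/em 530 nm · Read-out – percent enzyme inhibition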
m5-HT2A agonist = mouse Htr2a agonists via beta-arrestin recruitment, primary screen, cell-based, luminescence; 5-hydroxytryptamine receptor 2A (Mus musculus), P35363; CHO-K1 mHTR2A beta-arrestin complementation; percent of 30 µM serotonin response; activation, % at 7.6 µM; hit rate 0.66% among 360,000;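 active = activation above a run cutoff, the mean activation of all tested compounds plus 3 SD, cut at about 14% in these data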;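 also: 0% = plate median of compound wells and 100% = 30 µM serotonin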
Target sequence (P35363 whole entry, looked up): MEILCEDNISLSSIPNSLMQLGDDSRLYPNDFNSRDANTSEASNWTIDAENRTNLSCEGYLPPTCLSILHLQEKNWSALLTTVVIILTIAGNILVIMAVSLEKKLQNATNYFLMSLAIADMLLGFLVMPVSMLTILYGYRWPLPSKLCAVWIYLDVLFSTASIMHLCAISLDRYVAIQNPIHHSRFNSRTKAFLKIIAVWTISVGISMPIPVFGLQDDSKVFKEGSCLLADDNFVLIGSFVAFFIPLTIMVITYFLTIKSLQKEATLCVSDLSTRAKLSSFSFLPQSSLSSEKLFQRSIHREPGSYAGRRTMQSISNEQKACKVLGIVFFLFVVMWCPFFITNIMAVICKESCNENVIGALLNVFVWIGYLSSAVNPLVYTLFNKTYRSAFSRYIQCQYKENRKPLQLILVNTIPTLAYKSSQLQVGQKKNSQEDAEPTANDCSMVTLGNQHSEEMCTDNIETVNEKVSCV
OPRM1 ag = OPRM1 agonists via beta-arrestin recruitment, confirmation, counter-screen for mouse HTR2A agonist project, cell-based, luminescence, single concentration; shares compounds with m5-HT2A agonist; U2OS OPRM1 beta-arrestin PathHunter; DMSO 0%, DAMGO 9.3 µM 100%; activation, % at 9.3 µM; hit rate 5.3% among 2,300;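 active = mean activation above the mean of DMSO-only wells plus 3 SD, cut at about 0.5% in these data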
HTR2A ag conf = mouse HTR2A agonists, beta-arrestin recruitment, confirmation, cell-based, luminescence, CHO-K1 PathHunter, triplicate; shares compounds with m5-HT2A agonist; DMSO 0%, 30 µM serotonin 100%; activation, % at 7.6 µM; hit rate 19% among 2,300; AID 624381, 2012;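 active = mean activation across triplicates above the hit threshold derived in the original primary screen, cut at about 15% in these data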
Starred values were filed as active, the others as inactive; / = no result shown.

SMILES | VIM-2 inhibitor | dFosB activator | IMP-1 inhibitor | m5-HT2A agonist | OPRM1 ag | HTR2A ag conf
O=C(c1cc2ccccn2n1)N1CCN(c2ccccn2)CC1 | -1 | -2 | -3 | 17* | 0 | -4
COc1ccc(S(=O)(=O)N2CCC(C(=O)Nc3cc(Cl)ccc3N3CCOCC3)CC2)cc1OC | / | -4 | / | 0 | / | /
Cn1cc(CN2CCC(C(=O)Nc3ccc(Oc4ccccc4F)cc3)CC2)cn1 | -3 | -7 | -2 | -3 | / | /
CC(=O)c1nc(N2C(=O)CC(Cc3cc(C)cc(C)c3)C2=O)sc1C (stereo not drawn) | -1 | -6 | 1 | -4 | / | /
CC1CCN(c2ncnc3nc[nH]c23)CC1 | -4 | -4 | -4 | 25* | 0 | 1
Cc1ccc(F)c(S(=O)(=O)NC(=O)C2(C)CCN2C(=O)Cc2cccc3ccccc23)c1 (stereo not drawn) | / | / | / | -2 | / | /
O=C(Nc1ccc(-c2n[nH]c(=S)o2)cc1)c1ccccc1Cl | -4 | 0 | -4 | 17* | -1 | 5
O=C(Cc1ccccc1)NNC(=O)c1ccc(NC(=O)c2ccccc2)cc1 | -5 | 12 | 0 | -2 | / | /
Cc1cc(C)n(/N=C/c2ccc(O)cc2)c(=O)c1C#N | -2 | -1 | -2 | 20* | -1 | -4
C=CCn1c(-c2cccn(Cc3cccc(Cl)c3)c2=O)n[nH]c1=S | 3 | 3 | 0 | 10 | / | /
O=C1OC(/C(=C\Nc2cc(Cl)ccc2O)[N+](=O)[O-])c2ccccc21 (stereo not drawn) | 1 | -2 | -3 | 4 | / | /
CCc1cccc(CC)c1NC(=O)COC(=O)C1(C)CC1(Cl)Cl (stereo not drawn) | -2 | 1 | -3 | 17* | -1 | -4
CCOc1ccc(NC(=S)N(CCc2c(C)[nH]c3ccc(C)cc23)Cc2ccco2)cc1 | 0 | -12 | 0 | 6 | / | /
Fc1cccc(F)c1/C=N/Nc1ccccn1 | 1 | 6 | -1 | 14* | -1 | -3
COc1ccc(CC(=O)Nc2nc3ccccc3[nH]2)cc1 | -1 | -1 | 2 | 1 | / | /
CCOC(=O)N1CCC(N(C(=O)Nc2ccc(Cl)c(Cl)c2)C(C)CC)CC1 (stereo not drawn) | 0 | -7 | -1 | 16* | 0 | -2
COC(=O)c1cc(NC(=O)c2c(F)c(F)c(F)c(F)c2F)cc(C(=O)OC)c1 | -1 | -14 | -3 | 18* | 0 | 6
COc1cc2c(cc1OC)CN(c1nc(CN3CCCC3)nc3sc(C)c(C)c13)CC2 | 3 | 6 | -3 | 35* | -1 | 32*
COc1ccc(NC(=O)Cc2c(C)n(C(=O)c3ccc(Cl)cc3)c3ccc(OC)cc23)cc1 | -1 | -7 | -1 | 4 | / | /
O=C(c1cccc(S(=O)(=O)N2CCCc3ccccc32)c1)N1CCN(c2ccccc2)CC1 | / | -8 | / | -10 | / | /
CC(C)(C)C1CCC(OCC(O)CN2CCN(c3ccccn3)CC2)CC1 (stereo not drawn) | 1 | -9 | 0 | 18* | 0 | 94*
CN(C)S(=O)(=O)c1ccc(Cl)c(NC(=O)CN2CCc3ccccc3C2)c1 | -4 | -7 | -4 | 23* | 0 | 82*
COCC#Cc1ccc2c(c1)O[C@@H](CN(C)C(=O)Nc1ccc(OC)cc1)[C@H](C)CN([C@H](C)CO)S2(=O)=O | / | / | / | 1 | / | /
O=C(Nc1ccc(F)cc1)Oc1ccc[nH]c1=O | -1 | 3 | -4 | 15* | 0 | -2
CC1CCN(CCCNC(=O)CCc2nnc3n(CCc4ccccc4)c(=O)c4ccccc4n23)CC1 | 2 | 2 | -2 | -8 | / | /
SMILES | VIM-2 inhibitor | dFosB activator | IMP-1 inhibitor | m5-HT2A agonist | OPRM1 ag | HTR2A ag conf
Cc1c(C(=O)N2CCCCC2)c(S(=O)(=O)NCCc2ccc(S(N)(=O)=O)cc2)c(C)n1C | -3 | 5 | -3 | 0 | / | /
Cc1csc(NC(=O)CSc2ncn(-c3ccccc3)n2)n1 | -2 | -13 | 0 | 21* | 0 | 0
COCCCN1C(=O)c2ccc(C(=O)N3CCN(c4ccccc4OC)CC3)cc2C1=O | -2 | -6 | -2 | 0 | / | /
C[C@H](CO)N1C[C@H](C)[C@@H](CN(C)S(=O)(=O)c2ccccc2)Oc2c(NC(=O)Nc3ccccc3)cccc2C1=O | / | -6 | / | -1 | / | /
CC(C)c1ccc(NC2CCCN(C(=O)c3ccnc(Cl)c3)C2)cc1 (stereo not drawn) | -2 | -9 | -4 | 1 | / | /
COc1cccc(N2CCN(c3ncnc4c3cnn4-c3ccc(C)cc3C)CC2)c1 | -4 | -6 | -2 | 15* | 3.0* | 10
CC(C)(C)c1ccc(C(=O)OCC(=O)Nc2sc3c(c2C#N)CCC3)cc1 | -4 | 0 | -4 | 6 | / | /
O=C(O)CCC(=O)N1CCN(c2nc3ccccc3s2)CC1 | -4 | -2 | -4 | 45* | 0 | 12
c1ccc(Nc2nc(N3CCCCC3)nc(N3CCNCC3)n2)cc1 | -2 | 3 | -6 | 55* | -1 | 31*
CC(C)(C)c1ccc(C(=O)N2CCN(c3nc4ccccc4o3)CC2)cc1 | 0 | -5 | 0 | 17* | 0 | -1
CCc1nnc(NC(=O)CCN2C(=O)/C(=C/c3cc(OC)c(OC)c(OC)c3)SC2=S)s1 | 0 | -11 | -1 | 10 | / | /
COc1ccc(C(=O)N/N=C/c2ccc(OC)c(COc3ccc(F)cc3F)c2)cc1 | -2 | -6 | -1 | -10 | / | /
CCOC(=O)CCCNC(=O)COc1ccccc1C#N | -3 | 1 | -3 | 19* | 0 | 10
Cc1ccccc1NC(=O)CCS(=O)(=O)c1ccc(Br)cc1 | -1 | 5 | 2 | 3 | / | /
Cc1ccc(CN2CCN(c3ccccn3)CC2)s1 | 0 | 2 | -3 | 49* | 0 | 103*
CCOc1ccc(NC(=O)CN(C)C(=O)c2cccnc2Sc2ccc(C)c(C)c2)cc1OCC | 1 | -11 | 2 | 2 | / | /
Cc1cc(Cl)ccc1NC(=O)CN(C)C1=NS(=O)(=O)c2ccccc21 | / | -5 | / | 15* | 0 | 1
CCN(C[C@H]1N[C@@](Cc2ccccc2)(C(=O)OC)[C@H]2C(=O)N(C)C(=O)[C@@H]12)S(=O)(=O)c1ccc(-c2ccccc2)cc1 | / | -3 | / | -3 | / | /
CCN(CC)c1ncnc2c1ncn2[C@H]1CN(Cc2ccc(OC)cc2)C[C@@H](CO)O1 | / | / | / | 7 | / | /
O=C(Nc1ccccc1C(F)(F)F)c1cnccn1 | -2 | -2 | -4 | 19* | -1 | 2
